Measurements from different studies.
Cell line: WI-38
Observed: cell growth or viability

Cc1nc(Nc2ncc(C(=O)Nc3c(C)cccc3Cl)s2)cc(N2CCN(CCO)CC2)n1 gave an EC50 of 0.7 µM (MTT; 72 h).
With c1ccc(CNCc2cc3c(-c4ccccc4)n[nH]c3c(Nc3ccccc3)n2)cc1 the IC50 was 8.2 µM (MTS; 48 h).
For C#CCOc1cc(C(=O)Nc2cc(OCCN)c3ccccc3n2)nc(C(=O)Nc2cc(OCCN)c3ccccc3n2)c1, the IC50 was 4 µM (ATP luminescence; 72 h).
Cc1cccc(-n2ncc(Br)c(Br)c2=O)c1 gave an IC50 of 2.61 µM (resazurin; 96 h).
CS(=O)(=O)CCNCc1ccc(-c2ccc3ncnc(Nc4ccc(OCc5cccc(F)c5)c(Cl)c4)c3c2)o1 gave an EC50 of 32 µM (MTT; 72 h).
CN(C)CCCOc1cc(NC(=O)c2cccc(C(=O)Nc3cc(OCCCN(C)C)c4ccccc4n3)n2)nc2ccccc12 has an IC50 of 2.1 µM (ATP luminescence; 72 h).
The IC50 of N#Cc1cc2c(-c3ccccc3)n[nH]c2c(Nc2ccccc2)n1 is reported as over 10 µM (MTS; 48 h).
The EC50 of C=C(c1ccc(C(=O)O)cc1)c1cc2c(cc1C)C(C)(C)CCC2(C)C is reported as 76 µM (MTT; 72 h).
COc1cc(Nc2nc(C#N)cc3c(-c4ccccc4)n[nH]c23)cc(OC)c1OC gave an IC50 of over 10 µM (MTS; 48 h).
CN(C)CCCOc1cc(NC(=O)c2cc(Cl)cc(C(=O)Nc3cc(OCCCN(C)C)c4ccccc4n3)n2)nc2ccccc12 gave an IC50 of 3.6 µM (ATP luminescence; 72 h).
